# Measurements published in ChEMBL document CHEMBL1141574, “A comparison of chloroambucil- and xylene-containing polyamines leads to improved ligands for accessing the polyamine transport system” (J Med Chem, 2008).
# pIC50, pKi: −log10 of the molar value.
# Assays:
# [1] = Inhibition of [3H]spermidine uptake at PAT in mouse L1210 cells; assay type: cell-based
# CHO = test: Cytotoxicity against PAT active CHO cells after 48 hrs; assay type: cell-based; details: Cricetulus griseus
# Procedure, shortened: (§1)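 CHO and CHO-MG grown in RPMI with 10% FCS, glutamine, penicillin/streptomycin and 2 mM aminoguanidine; CHO-MG medium also has L-proline (2 µg/mL); 37 °C, 5% CO2. Cells plated at 1 × 10⁴ cells/mL and drug added after overnight incubation. After 48 h exposure, growth read as MTT formazan absorbance at 540 nm. IC50 is the concentration giving 50% reduction in relative growth; ratio is CHO-MG IC50 over CHO IC50.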
# L1210 [2] = test: Cytotoxicity against mouse L1210 cells after 24 hrs in presence of spermidine; assay type: functional, cell-based; details: L1210, 24 h
# [3] = Chemical stability in phosphate buffer assessed as degraded compound after 48 hrs; assay type: physicochemical; details: read-out: Activity
# Procedure, shortened: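 NMR in phosphate buffer, pD 7.4, in D2O; sample held 48 h at 37 °C, then the fraction of conjugate degraded was read.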
# CHO-MG = test: Cytotoxicity against PAT deficient CHO-MG cells after 48 hrs; assay type: cell-based; details: Cricetulus griseus; procedure, shortened: as §1
# [4] = tested on: polyamine transporter (PAT); test: Ratio of IC50 for PAT deficient CHO-MG cells to IC50 for PAT active CHO cells; assay type: cell-based, Cricetulus griseus; details: chinese hamster, PAT-deficient CHO-MG cells and PAT-active CHO cells; read-out: Ratio IC50; procedure, shortened: as §1
# L1210 [5] = test: Cytotoxicity against mouse L1210 cells after 48 hrs; assay type: functional, cell-based; details: L1210, 48 h
# Procedure, shortened: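 L1210 cells in early to mid log phase, viability checked by trypan blue, grown in RPMI with 10% FCS, glutamine, antibiotics and 2 mM aminoguanidine at 37 °C, 5% CO2. Seeded at 6 × 10⁴ cells/mL with drug added at seeding. After 48 h exposure, growth read as MTT formazan at 540 nm. IC50 is the concentration reducing relative growth by 50%.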
# FL5.12 [6] = test: Induction of apoptosis in 2 ng/ml IL3-induced mouse FL5.12A cells at 10 uM; assay type: functional
# Procedure, shortened: (§2)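 FL5.12A pro-B cells in RPMI1640 with 10% heat-inactivated FCS, antibiotics and IL-3 (2, 0.1 or 0 ng/mL) at 37 °C, 5% CO2. Preincubated 24 h at 5 × 10⁶ cells/well, then given 10 µM compound with aminoguanidine for 24 h. Result is % annexin-positive cells; run in triplicate.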
# FL5.12 [7] = test: Induction of apoptosis in mouse FL5.12A cells at 10 uM; assay type: functional; procedure, shortened: as §2
# FL5.12 [8] = test: Induction of apoptosis in 0.1 ng/ml IL3-induced mouse FL5.12A cells at 10 uM; assay type: functional; procedure, shortened: as §2
# L1210 [9] = test: Cytotoxicity against mouse L1210 cells in presence of ODC inhibitor difluoromethylornithine; assay type: functional, cell-based
# [10] = Induction of apoptosis in 2 ng/ml IL3-induced mouse FL5.12A cells treated after DMSO shock at 10 uM in presence of spermidine; assay type: functional
# Procedure, shortened: (§3)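 FL5.12A pro-B cells in RPMI1640 with 10% heat-inactivated FCS and 1 mM aminoguanidine, 37 °C, 5% CO2. Preincubated 24 h at the stated IL-3 level (5 × 10⁶ cells/well), then dosed overnight with spermidine 100 µM. Washed, shocked 2 min in 10% DMSO, washed twice in Hank's, and held 2 h at 37 °C.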
# [11] = Induction of apoptosis in 2 ng/ml IL3-induced mouse FL5.12A cells at 10 uM after DMSO shock; assay type: functional
# Procedure, shortened: (§4)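 FL5.12A pro-B cells in RPMI1640 with 10% heat-inactivated FCS and 1 mM aminoguanidine, 37 °C, 5% CO2. Preincubated 24 h with IL-3 at the stated level (5 × 10⁶ cells/well), then dosed overnight without spermidine. Washed, shocked 2 min in 10% DMSO, washed twice with Hank's, and held 2 h at 37 °C.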
# FL5.12 [12] = test: Induction of apoptosis in mouse FL5.12A cells at 10 uM after DMSO shock; assay type: functional
# Procedure, shortened: (§5)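 FL5.12A cells held 24 h at 2, 0.1 or 0 ng/mL IL-3 (5 × 10⁶ cells/well), treated overnight with or without spermidine (100 µM), then washed and exposed to 10% DMSO for 2 min. Washed twice in Hank's medium and incubated 2 h at 37 °C. Apoptosis read as % annexin-V-FITC-positive cells; run in duplicate.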
# [13] = Induction of apoptosis in 0.1 ng/ml IL3-induced mouse FL5.12A cells at 10 uM after DMSO shock; assay type: functional; procedure, shortened: as §4
# [14] = Induction of apoptosis in 0.1 ng/ml IL3-induced mouse FL5.12A cells treated after DMSO shock at 10 uM in presence of spermidine; assay type: functional; procedure, shortened: as §3
# FL5.12 [15] = test: Induction of apoptosis in mouse FL5.12A cells treated after DMSO shock at 10 uM in presence of spermidine; assay type: functional; procedure, shortened: as §5
# L1210 [16] = test: Cytotoxicity against mouse L1210 cells after 24 hrs in presence of 100 uM spermidine; assay type: functional, cell-based; details: L1210, 24 h
# FL5.12 [17] = test: Induction of apoptosis in mouse FL5.12A cells at 10 uM in presence of spermidine; assay type: functional
# Procedure, shortened: (§6)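 FL5.12A cells held 24 h at 2, 0.1 or 0 ng/mL IL-3 (5 × 10⁶ cells/well), then treated with compound overnight with or without spermidine (100 µM). Apoptosis read as % annexin-V-FITC-positive cells by flow cytometry; run in duplicate.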
# FL5.12 [18] = test: Induction of apoptosis in 0.1 ng/ml IL3-induced mouse FL5.12A cells at 10 uM in presence of spermidine; assay type: functional; procedure, shortened: as §6
# FL5.12 [19] = test: Induction of apoptosis in 2 ng/ml IL3-induced mouse FL5.12A cells at 10 uM in presence of spermidine; assay type: functional; procedure, shortened: as §6
Structure (SMILES),pKi [1],pIC50 (CHO),pIC50 (L1210 [2]),pIC50 (CHO-MG),selectivity ratio [4],pIC50 (L1210 [5]),Activity (FL5.12 [6]),Activity (FL5.12 [7]),Activity (FL5.12 [8]),pIC50 (L1210 [9]),further results
NCCCCNCCCCNCc1ccc(N(CCCl)CCCl)cc1,5.22,< 4.00,4.51,< 4.00,1,4.45,–,–,–,–,degraded at 48 h [3]: 89%
NCCCCNCCCCNCc1ccccc1,5.35,–,–,< 3.00,–,4.44,–,–,–,–,–
NCCCCNCCCN [SPERMIDINE],–,–,–,–,–,–,5.52%,58.16%,6.07%,–,–
Cl.NCCCCNCCCCNCc1c2ccccc2c(CNCCCCNCCCCN)c2ccccc12,6.41,7.35,5.26,< 4.00,> 2220,6.11,5.56%,8.64%,6.07%,6.66,Activity [10]: 12.9%; Activity [11]: 44.7%; Activity (FL5.12 [12]): 67.53%; Activity [13]: 56.7%; Activity [14]: 10.2%; Activity (FL5.12 [15]): 16.69%
Cl.Cl.NCCCCNCc1c2ccccc2cc2ccccc12,4.49,5.11,–,–,1,–,>95%,>95%,>95%,5.01,pIC50 (L1210 [16]): 5.16; Activity (FL5.12 [17]): 35.32%; Activity (FL5.12 [18]): 35.59%; Activity (FL5.12 [19]): 47.28%
NCCCCNCCCCNCc1ccc(CNCCCCNCCCCN)cc1,6.28,7.13,5.16,4.30,677,6.80,–,–,–,6.44,–
NCCCCNCCCNCc1ccc(N(CCCl)CCCl)cc1,5.58,< 4.00,5.11,< 4.00,1,5.19,–,–,–,–,–
Cl.NCCCCNCCCCNCc1c2ccccc2cc2ccccc12,5.74,–,6.08,–,148,–,67.71%,>95%,80.41%,7.05,Activity (FL5.12 [17]): 46.2%; Activity (FL5.12 [18]): 33.87%; Activity (FL5.12 [19]): 37.3%
NCCCCNCCCCNCc1cccc2ccccc12,5.42,6.22,–,–,> 164,–,–,–,–,6.37,–
NCCCNCCCCNCc1ccc(N(CCCl)CCCl)cc1,4.91,< 4.00,5.09,< 4.00,1,5.09,–,–,–,–,–
O=C(O)CCCc1ccc(N(CCCl)CCCl)cc1 [CHLORAMBUCIL],< 3.82,4.07,–,3.95,1.32,4.85,–,–,–,–,–
N=C(N)NN [PIMAGEDINE],–,–,–,–,–,–,5.17%,79.69%,3.72%,–,–
NCCCCNCCCCNCc1ccc(CNCCCCNCCCCN)c2ccccc12,6.77,6.92,5.19,< 4.00,> 833,6.60,–,–,–,–,–
